Test results as given in paper PMC8521277 (The EMBO Journal, 2021).

B1: GCS‐Δ3C (protein)
chain: MALLDLALEGMAVFGFVLFLVLWLMHFMAIIYTRLHLNKKATDKQPYSKLPGVSLLKPLKGVDPNLINNLETFFELDYPKYEVLLCVQDHDDPAIDVCKKLLGKYPNVDARLFIGGKKVGINPKINNLMPGYEVAKYDLIWICDSGIRVIPDTLTDMVNQMTEKVGLVHGLPYVADRQGFAATLEQVYFGTSHPRYYISANVTGFKCVTGMSCLMRKDVLDQAGGLIAFAQYIAEDYFMAKAIADRGWRFAMSTQVAMQNSGSYSISQFQSRMIRWTKLRINMLPATIICEPISECFVASLIIGWAAHHVFRWDIMVFFMCHCLAWFIFDYIQLRGVQGGTLCFSKLDYAVAWFIRESMTIYIFLSALWDPTISWRTGRYRLRCGGTAEEI
modifications: left off: HA (9aa), internal (between the two Gly residues of DPTISWRTGRYRLRCGGTAEEI), kept
B2: Gb3S: Gb3 synthase, expressed in cells (protein)
chain: MSKPPDLLLRLLRGAPRQRVCTLFIIGFKFTFFVSIMIYWHVVGEPKEKGQLYNLPAEIPCPTLTPPTPPSHGPTPGNIFFLETSDRTNPNFLFMCSVESAARTHPESHVLVLMKGLPGGNASLPRHLGISLLSCFPNVQMLPLDLRELFRDTPLADWYAAVQGRWEPYLLPVLSDASRIALMWKFGGIYLDTDFIVLKNLRNLTNVLGTQSRYVLNGAFLAFERRHEFMALCMRDFVDHYNGWIWGHQGPQLLTRVFKKWCSIRSLAESRACRGVTTLPPEAFYPIPWQDWKKYFEDINPEELPRLLSATYAVHVWNKKSQGTRFEATSRALLAQLHARYCPTTHEAMKMYL
modifications: left off: HA, end not stated, kept
B3: LCS: LacCer synthase, expressed in cells (protein)
chain: MRARRGLLRLPRRSLLAALFFFSLSSSLLYFVYVAPGIVNTYLFMMQAQGILIRDNVRTIGAQVYEQVLRSAYAKRNSSVNDSDYPLDLNHSETFLQTTTFLPEDFTYFANHTCPERLPSMKGPIDINMSEIGMDYIHELFSKDPTIKLGGHWKPSDCMPRWKVAILIPFRNRHEHLPVLFRHLLPMLQRQRLQFAFYVVEQVGTQPFNRAMLFNVGFQEAMKDLDWDCLIFHDVDHIPESDRNYYGCGQMPRHFATKLDKYMYLLPYTEFFGGVSGLTVEQFRKINGFPNAFWGWGGEDDDLWNRVQNAGYSVSRPEGDTGKYKSIPHHHRGEVQFLGRYALLRKSKERQGLDGLNNLNYFANITYDALYKNITVNLTPELAQVNEY
modifications: left off: HA, end not stated, kept
B4: GM3S: GM3 synthase, expressed in cells (protein)
chain: MRTKAAGCAERRPLQPRTEAAAAPAGRAMPSEYTYVKLRSDCSRPSLQWYTRAQSKMRRPSLLLKDILKCTLLVFGVWILYILKLNYTTEECDMKKMHYVDPDHVKRAQKYAQQVLQKECRPKFAKTSMALLFEHRYSVDLLPFVQKAPKDSEAESKYDPPFGFRKFSSKVQTLLELLPEHDLPEHLKAKTCRRCVVIGSGGILHGLELGHTLNQFDVVIRLNSAPVEGYSEHVGNKTTIRMTYPEGAPLSDLEYYSNDLFVAVLFKSVDFNWLQAMVKKETLPFWVRLFFWKQVAEKIPLQPKHFRILNPVIIKETAFDILQYSEPQSRFWGRDKNVPTIGVIAVVLATHLCDEVSLAGFGYDLNQPRTPLHYFDSQCMAAMNFQTMHNVTTETKFLLKLVKEGVVKDLSGGIDREF
modifications: left off: HA, end not stated, kept
B5: GCS: GlcCer synthase, full‐length, expressed in cells (protein)
chain: MALLDLALEGMAVFGFVLFLVLWLMHFMAIIYTRLHLNKKATDKQPYSKLPGVSLLKPLKGVDPNLINNLETFFELDYPKYEVLLCVQDHDDPAIDVCKKLLGKYPNVDARLFIGGKKVGINPKINNLMPGYEVAKYDLIWICDSGIRVIPDTLTDMVNQMTEKVGLVHGLPYVADRQGFAATLEQVYFGTSHPRYYISANVTGFKCVTGMSCLMRKDVLDQAGGLIAFAQYIAEDYFMAKAIADRGWRFAMSTQVAMQNSGSYSISQFQSRMIRWTKLRINMLPATIICEPISECFVASLIIGWAAHHVFRWDIMVFFMCHCLAWFIFDYIQLRGVQGGTLCFSKLDYAVAWFIRESMTIYIFLSALWDPTISWRTGRYRLRCGGTAEEILDV
modifications: left off: HA (9aa), internal (between the two Gly residues of DPTISWRTGRYRLRCGGTAEEILDV), kept
B6: GCS‐HAC: GCS with a HA‐tag at the C‐terminus (protein, UniProt Q16739 1-394, looked up)
Ceramide glucosyltransferase: B5 chain
modifications: C-terminal HA tag
B7: GCS‐HAN: GCS with a HA‐tag in the N‐terminal tail (protein, UniProt Q16739 1-394, looked up)
Ceramide glucosyltransferase: B5 chain
modifications: HA tag in N-terminal tail

Tests used:
HeLa cells [1] = experiment: [3H]-sphingosine pulse-chase assay after expression of GCS constructs; format: cell-based, human; conditions: 8 h chase, two independent experiments; for increase in GSL production: transfected construct 16 h
How it was run: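 HeLa cells were transfected with GCS constructs for 16 h, with non-transfected cells run alongside. Cells were pulse-labelled for 2 h with [3H]-sphingosine (final 0.1 μCi/ml) in serum-free DMEM with 1% fatty-acid-free BSA, then chased 8 h in complete medium with or without BFA (5 μg/ml). Lipids were extracted and resolved by HPTLC (chloroform/methanol/water 65:25:4). Total GSL radioactivity is given as fold change versus control, mean ± SD of two experiments, with Student's t-test.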

HeLa cells [2] = experiment: Localization of SL biosynthetic enzymes after Brefeldin A, immunofluorescence; format: cell-based, human; conditions: BFA 5 μg/ml, 30 min; SMS1 also in punctate structures
[3] = target: GRASP domain of GRASP55 (recombinant protein used for ITC); experiment: ITC
endogenous GRASP55 = format: binding, human; conditions: HA-tagged enzymes, WI-26 fibroblasts, anti-HA IP
GRASP55‐GFP = experiment: Co-immunoprecipitation of HA-tagged enzymes with GRASP55-GFP in HeLa cells; format: binding, human; conditions: anti-GFP IP, anti-HA blot
How it was run: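 HeLa cells were co-transfected with HA-tagged GCS, LCS, GM3S or Gb3S plus GRASP55-GFP. Cells were lysed and immunoprecipitated with anti-GFP antibody or control IgG. Interaction was read by Western blotting with anti-HA antibody.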

Molecule	co-immunoprecipitation with endogenous GRASP55 (in words) (endogenous GRASP55)	co-immunoprecipitation with GRASP55-GFP (in words) (GRASP55‐GFP)	further results
C[C@H]1CCC/C=C/[C@@H]2C[C@H](O)C[C@H]2[C@H](O)/C=C/C(=O)O1 [Brefeldin A, reference compound]	–	–	effect on differences in GSL production between GCS constructs (in words) (HeLa cells [1]; BFA 5 μg/ml): neutralized these differences; localization of SL biosynthetic enzymes (in words) (HeLa cells [2]): translocation of the enzymes back into the ER
GCS C-terminal cytosolic tail peptide (biotinylated, WT)	–	–	Kd [3]: 2000 nM
B1	impaired the interaction	–	–
B2	–	do not interact	–
B3	interaction of GCS and LCS with endogenous GRASP55 was also observed	co‐immunoprecipitated with GRASP55‐GFP	–
B4	–	do not interact	–
B5	interaction of GCS and LCS with endogenous GRASP55 was also observed	co‐immunoprecipitated with GRASP55‐GFP	–
B6	–	–	increase in GSL production (HeLa cells [1]): 2.3 fold
B7	–	–	increase in GSL production (HeLa cells [1]): 2.6 fold
